ChEMBL document CHEMBL4152228, “Structural-based design, synthesis, and antitumor activity of novel alloxazine analogues with potential selective kinase inhibition” (Eur J Med Chem, 2018)

How the values were obtained:
[1] = target: Receptor tyrosine-protein kinase erbB-2 (Homo sapiens) (UniProt P04626); experiment: Inhibition of HER2 (unknown origin) at 10 uM by [33P]-ATP radiometric assay
Summary of the method: (§1)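 Radiometric kinase profiling: purified recombinant kinase (~10–50 nM final) with substrate, assay buffer and compound at 10 µM (control 10% DMSO). Started with 33P-ATP (50 µM stock, 0.8 µCi), run 30 min at ambient temperature, then spotted onto P81 phosphocellulose and washed in 1% phosphoric acid. Scintillation counted, no-substrate blank subtracted, single measurement, result given as % change versus control.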

[2] = target: Calcium/calmodulin-dependent protein kinase type II subunit alpha (Homo sapiens) (UniProt Q9UQM7); experiment: Inhibition of CAMK2-alpha (unknown origin) at 10 uM by [33P]-ATP radiometric assay; summary of the method: as §1
[3] = target: Mitogen-activated protein kinase 3 (Homo sapiens) (UniProt P27361); experiment: Inhibition of ERK1 (unknown origin) at 10 uM by [33P]-ATP radiometric assay; summary of the method: as §1
[4] = target: Fibroblast growth factor receptor 1 (Homo sapiens) (UniProt P11362); experiment: Inhibition of FGFR1 (unknown origin) at 10 uM by [33P]-ATP radiometric assay; summary of the method: as §1
[5] = target: Epidermal growth factor receptor (Homo sapiens) (UniProt P00533); experiment: Inhibition of EGFR (unknown origin) at 10 uM by [33P]-ATP radiometric assay; summary of the method: as §1
K562 = experiment: Antiproliferative activity against human K562 cells after 72 hrs by MTT assay; type: functional, cell-based; conditions: K562, 72 h
[6] = target: Calcium/calmodulin-dependent protein kinase type 1 (Homo sapiens) (UniProt Q14012); experiment: Inhibition of CAMK1 (unknown origin) at 10 uM by [33P]-ATP radiometric assay; summary of the method: as §1
MCF7 = experiment: Antiproliferative activity against human MCF7 cells after 72 hrs by MTT assay; type: functional, cell-based; conditions: MCF7, 72 h
Summary of the method: (§2)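 MTT viability assay. Cells grown in RPMI-1640 with 10% heat-inactivated FBS, L-glutamine and 1% penicillin/streptomycin, used within 20 passages. Seeded at 5×10^3 cells/well, left overnight at 37 °C, then exposed to final concentrations of 0.005–50 µM (0.1% DMSO) for up to 72 h. MTT added for 3 h, formazan dissolved in DMSO, absorbance read at 550 nm. IC50 derived relative to untreated controls.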

[7] = target: Protein kinase C beta type (Homo sapiens) (UniProt P05771); experiment: Inhibition of PCK-beta2 (unknown origin) at 10 uM by [33P]-ATP radiometric assay; summary of the method: as §1
[8] = target: Hepatocyte growth factor receptor (Homo sapiens) (UniProt P08581); experiment: Inhibition of MET (unknown origin) at 10 uM by [33P]-ATP radiometric assay; summary of the method: as §1
[9] = target: Cyclin-dependent kinase 16 (Homo sapiens) (UniProt Q00536); experiment: Inhibition of CDK16 (unknown origin) at 10 uM by [33P]-ATP radiometric assay; summary of the method: as §1
HCT-116 = experiment: Antiproliferative activity against human HCT116 cells after 72 hrs by MTT assay; type: functional, cell-based; conditions: HCT-116, 72 h; summary of the method: as §2
[10] = target: Mitogen-activated protein kinase 8 (Homo sapiens) (UniProt P45983); experiment: Inhibition of JNK1 (unknown origin) at 10 uM by [33P]-ATP radiometric assay; summary of the method: as §1
A2780 = experiment: Antiproliferative activity against human A2780 cells after 72 hrs by MTT assay; type: functional, cell-based; conditions: A2780, 72 h; summary of the method: as §2
[11] = target: Mast/stem cell growth factor receptor Kit (Homo sapiens) (UniProt P10721); experiment: Inhibition of c-KIT (unknown origin) at 10 uM by [33P]-ATP radiometric assay
Summary of the method: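 Radiometric kinase profiling: purified recombinant kinase (~10–50 nM final) with substrate, assay buffer and compound at 10 µM (control 10% DMSO). Started with 33P-ATP (50 µM stock, 0.8 µCi), run 30 min at ambient temperature, then spotted onto P81 phosphocellulose and washed in 1% phosphoric acid.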

[12] = Antiproliferative activity against human WM793B cells after 72 hrs by MTT assay; type: functional, cell-based; summary of the method: as §2
[13] = target: Activin receptor type-2A (Homo sapiens) (UniProt P27037); experiment: Inhibition of ACVR2A (unknown origin) at 10 uM by [33P]-ATP radiometric assay; summary of the method: as §1
[14] = target: Casein kinase I isoform alpha (Homo sapiens) (UniProt P48729); experiment: Inhibition of CK1alpha1 (unknown origin) at 10 uM by [33P]-ATP radiometric assay; summary of the method: as §1

Sequence of Protein kinase C beta type (Homo sapiens) (P05771 2-671 limits assumed): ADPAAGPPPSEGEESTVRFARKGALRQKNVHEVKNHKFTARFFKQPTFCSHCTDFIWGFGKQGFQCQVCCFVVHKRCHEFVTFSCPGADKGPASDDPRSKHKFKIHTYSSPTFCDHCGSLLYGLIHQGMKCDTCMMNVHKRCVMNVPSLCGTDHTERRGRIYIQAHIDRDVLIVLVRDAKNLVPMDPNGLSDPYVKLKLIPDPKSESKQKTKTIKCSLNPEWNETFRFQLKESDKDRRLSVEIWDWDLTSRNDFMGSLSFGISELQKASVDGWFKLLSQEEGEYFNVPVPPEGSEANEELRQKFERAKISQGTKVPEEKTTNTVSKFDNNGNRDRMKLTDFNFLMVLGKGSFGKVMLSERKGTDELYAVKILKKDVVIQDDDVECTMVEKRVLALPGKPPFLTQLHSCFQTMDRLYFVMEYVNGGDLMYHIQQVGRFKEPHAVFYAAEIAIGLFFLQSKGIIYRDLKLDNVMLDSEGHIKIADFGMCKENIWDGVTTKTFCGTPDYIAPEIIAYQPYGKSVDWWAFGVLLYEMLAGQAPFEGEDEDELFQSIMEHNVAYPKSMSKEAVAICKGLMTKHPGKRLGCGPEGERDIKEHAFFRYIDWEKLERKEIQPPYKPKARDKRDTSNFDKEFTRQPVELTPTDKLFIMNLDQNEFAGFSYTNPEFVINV
Sequence of Epidermal growth factor receptor (Homo sapiens) (P00533 whole entry): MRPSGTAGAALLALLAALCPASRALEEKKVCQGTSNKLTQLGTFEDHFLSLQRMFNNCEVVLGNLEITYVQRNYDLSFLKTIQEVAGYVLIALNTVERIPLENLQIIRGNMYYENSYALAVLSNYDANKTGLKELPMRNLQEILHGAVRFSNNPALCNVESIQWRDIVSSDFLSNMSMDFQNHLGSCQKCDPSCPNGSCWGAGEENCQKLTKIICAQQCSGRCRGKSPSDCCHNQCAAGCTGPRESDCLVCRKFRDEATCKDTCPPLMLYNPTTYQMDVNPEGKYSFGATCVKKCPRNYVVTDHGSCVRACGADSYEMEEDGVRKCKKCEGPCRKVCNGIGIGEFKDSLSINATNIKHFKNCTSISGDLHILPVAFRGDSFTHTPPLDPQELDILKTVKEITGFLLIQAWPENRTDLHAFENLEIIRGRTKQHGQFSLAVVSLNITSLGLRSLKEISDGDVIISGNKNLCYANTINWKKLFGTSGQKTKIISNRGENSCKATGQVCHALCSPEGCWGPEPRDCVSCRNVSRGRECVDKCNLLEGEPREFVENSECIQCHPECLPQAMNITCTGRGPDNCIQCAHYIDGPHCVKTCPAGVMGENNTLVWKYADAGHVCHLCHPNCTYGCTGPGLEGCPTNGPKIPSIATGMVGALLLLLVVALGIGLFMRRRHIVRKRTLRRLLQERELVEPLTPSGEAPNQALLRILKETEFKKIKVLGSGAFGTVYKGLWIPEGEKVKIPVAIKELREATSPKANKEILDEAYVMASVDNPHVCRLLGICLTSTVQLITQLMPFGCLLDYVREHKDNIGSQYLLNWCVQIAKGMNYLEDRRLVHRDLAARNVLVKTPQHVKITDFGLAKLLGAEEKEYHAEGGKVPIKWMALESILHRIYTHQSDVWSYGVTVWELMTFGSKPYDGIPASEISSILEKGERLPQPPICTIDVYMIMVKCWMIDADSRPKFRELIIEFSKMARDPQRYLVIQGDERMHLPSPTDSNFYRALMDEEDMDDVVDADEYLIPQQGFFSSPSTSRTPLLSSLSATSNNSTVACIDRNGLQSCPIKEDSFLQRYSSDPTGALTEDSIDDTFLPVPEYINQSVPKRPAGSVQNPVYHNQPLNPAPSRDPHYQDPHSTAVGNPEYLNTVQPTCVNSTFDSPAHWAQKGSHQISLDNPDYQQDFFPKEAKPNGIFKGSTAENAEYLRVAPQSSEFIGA
Sequence of Cyclin-dependent kinase 16 (Homo sapiens) (Q00536 whole entry): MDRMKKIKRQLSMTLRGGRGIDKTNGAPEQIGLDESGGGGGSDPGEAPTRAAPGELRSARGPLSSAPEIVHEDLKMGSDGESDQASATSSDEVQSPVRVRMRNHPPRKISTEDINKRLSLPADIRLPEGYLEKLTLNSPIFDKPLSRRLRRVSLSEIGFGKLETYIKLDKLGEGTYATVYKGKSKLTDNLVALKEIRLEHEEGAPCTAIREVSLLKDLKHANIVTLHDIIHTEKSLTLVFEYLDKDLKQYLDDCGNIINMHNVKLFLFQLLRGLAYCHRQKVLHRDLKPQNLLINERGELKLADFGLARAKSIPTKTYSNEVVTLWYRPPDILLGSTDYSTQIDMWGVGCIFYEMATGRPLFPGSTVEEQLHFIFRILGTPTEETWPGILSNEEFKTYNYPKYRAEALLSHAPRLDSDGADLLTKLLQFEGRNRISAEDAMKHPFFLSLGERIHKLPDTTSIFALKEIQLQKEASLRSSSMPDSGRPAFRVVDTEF
Sequence of Mitogen-activated protein kinase 3 (Homo sapiens) (P27361 whole entry): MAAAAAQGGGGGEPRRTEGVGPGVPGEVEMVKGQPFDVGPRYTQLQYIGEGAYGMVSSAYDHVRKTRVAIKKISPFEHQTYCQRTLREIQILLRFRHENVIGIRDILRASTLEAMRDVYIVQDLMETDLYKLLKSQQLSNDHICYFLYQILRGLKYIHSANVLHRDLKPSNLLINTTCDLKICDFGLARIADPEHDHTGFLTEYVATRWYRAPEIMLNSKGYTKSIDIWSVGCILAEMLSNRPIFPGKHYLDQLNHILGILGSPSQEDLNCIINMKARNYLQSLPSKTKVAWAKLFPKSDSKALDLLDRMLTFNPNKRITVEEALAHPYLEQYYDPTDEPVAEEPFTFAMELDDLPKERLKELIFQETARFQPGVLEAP
Sequence of Fibroblast growth factor receptor 1 (Homo sapiens) (P11362 22-822 limits assumed): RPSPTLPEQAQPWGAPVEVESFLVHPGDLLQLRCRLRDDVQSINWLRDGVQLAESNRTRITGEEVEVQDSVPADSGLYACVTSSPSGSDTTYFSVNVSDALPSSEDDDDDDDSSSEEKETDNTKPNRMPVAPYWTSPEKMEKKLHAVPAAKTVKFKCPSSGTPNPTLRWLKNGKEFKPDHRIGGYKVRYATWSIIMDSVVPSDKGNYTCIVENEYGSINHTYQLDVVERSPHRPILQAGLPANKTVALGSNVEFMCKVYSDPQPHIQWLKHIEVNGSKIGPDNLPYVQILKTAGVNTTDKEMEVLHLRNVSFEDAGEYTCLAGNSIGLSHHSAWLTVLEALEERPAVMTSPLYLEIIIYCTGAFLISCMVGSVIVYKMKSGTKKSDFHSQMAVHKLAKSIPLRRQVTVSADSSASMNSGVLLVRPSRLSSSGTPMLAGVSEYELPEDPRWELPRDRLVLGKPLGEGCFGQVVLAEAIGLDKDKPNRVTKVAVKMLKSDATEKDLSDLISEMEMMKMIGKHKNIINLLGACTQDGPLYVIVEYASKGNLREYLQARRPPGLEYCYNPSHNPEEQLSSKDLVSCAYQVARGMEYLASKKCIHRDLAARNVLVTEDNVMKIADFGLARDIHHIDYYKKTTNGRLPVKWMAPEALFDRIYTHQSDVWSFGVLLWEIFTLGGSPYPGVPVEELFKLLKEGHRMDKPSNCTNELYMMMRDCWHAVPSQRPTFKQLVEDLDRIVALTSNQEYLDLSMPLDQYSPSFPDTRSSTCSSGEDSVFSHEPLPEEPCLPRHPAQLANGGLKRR
Sequence of Hepatocyte growth factor receptor (Homo sapiens) (P08581 whole entry): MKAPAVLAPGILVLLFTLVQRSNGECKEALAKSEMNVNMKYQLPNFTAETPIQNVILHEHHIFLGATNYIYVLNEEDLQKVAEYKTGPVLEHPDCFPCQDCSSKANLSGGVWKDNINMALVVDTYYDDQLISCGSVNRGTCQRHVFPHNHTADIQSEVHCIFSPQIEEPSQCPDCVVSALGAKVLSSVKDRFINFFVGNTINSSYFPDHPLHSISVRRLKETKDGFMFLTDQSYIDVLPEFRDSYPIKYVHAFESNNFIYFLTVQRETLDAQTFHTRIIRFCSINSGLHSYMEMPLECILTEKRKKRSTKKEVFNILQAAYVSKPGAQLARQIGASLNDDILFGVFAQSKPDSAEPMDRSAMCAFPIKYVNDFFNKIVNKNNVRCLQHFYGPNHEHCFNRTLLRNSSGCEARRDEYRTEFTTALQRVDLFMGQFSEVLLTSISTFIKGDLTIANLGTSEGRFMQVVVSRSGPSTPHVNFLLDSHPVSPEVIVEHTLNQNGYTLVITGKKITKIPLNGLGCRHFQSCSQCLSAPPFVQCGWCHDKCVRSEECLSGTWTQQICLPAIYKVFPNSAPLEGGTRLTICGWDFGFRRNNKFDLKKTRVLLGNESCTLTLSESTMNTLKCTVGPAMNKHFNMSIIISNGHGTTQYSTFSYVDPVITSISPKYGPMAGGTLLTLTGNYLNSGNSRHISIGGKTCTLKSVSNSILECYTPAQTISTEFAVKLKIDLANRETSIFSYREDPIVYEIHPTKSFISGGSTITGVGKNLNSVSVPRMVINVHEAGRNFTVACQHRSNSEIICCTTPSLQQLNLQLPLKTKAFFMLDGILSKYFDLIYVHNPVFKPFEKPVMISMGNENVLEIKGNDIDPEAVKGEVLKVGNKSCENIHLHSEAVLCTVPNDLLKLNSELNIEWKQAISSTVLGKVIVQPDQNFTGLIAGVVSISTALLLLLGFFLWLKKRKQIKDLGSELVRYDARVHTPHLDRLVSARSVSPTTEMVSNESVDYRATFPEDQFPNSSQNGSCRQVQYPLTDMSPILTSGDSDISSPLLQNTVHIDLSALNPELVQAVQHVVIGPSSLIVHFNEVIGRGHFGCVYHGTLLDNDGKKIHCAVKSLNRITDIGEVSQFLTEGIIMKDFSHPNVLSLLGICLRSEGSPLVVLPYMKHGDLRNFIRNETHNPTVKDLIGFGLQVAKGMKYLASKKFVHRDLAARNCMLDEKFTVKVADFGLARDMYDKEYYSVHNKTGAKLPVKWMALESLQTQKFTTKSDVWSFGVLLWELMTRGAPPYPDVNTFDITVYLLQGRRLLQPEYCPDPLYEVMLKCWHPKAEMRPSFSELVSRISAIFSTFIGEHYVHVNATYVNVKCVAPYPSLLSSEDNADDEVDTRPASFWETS

| inhibition [1] | inhibition [2] | inhibition [3] | inhibition [4] | inhibition [5] | IC50 (K562) | inhibition [6] | IC50 (MCF7) | inhibition [7] | inhibition [8] | inhibition [9] | IC50 (HCT-116) | inhibition [10] | IC50 (A2780) | inhibition [11] | inhibition [13] | inhibition [14] | SMILES | IC50 [12] |
| --- | --- | --- | --- | --- | --- | --- | --- | --- | --- | --- | --- | --- | --- | --- | --- | --- | --- | --- |
| 8% | -6% | 6% | 37% | 16% | 26.8 µM | 14% | 0.62 µM | 5% | 9% | 11% | 0.72 µM | -5% | 0.54 µM | 60% |  |  | CN1CCN(Cc2ccc(CNc3nc4nc5ccc(Cl)cc5cc4c(=O)[nH]3)cc2)CC1 | > 50 µM |
|  |  |  |  |  | 23.2 µM |  | 3.13 µM |  |  |  | 5.22 µM |  | 2.89 µM |  |  |  | COc1ccc2nc3nc(NCc4ccc(CN5CCOCC5)cc4)[nH]c(=O)c3cc2c1 | 49.1 µM |
| 4% | 0% | 5% | 50% | 12% | 13.5 µM | 18% | 0.53 µM | 3% | 18% | -1% | 0.82 µM | -4% | 0.32 µM | 36% |  |  | Cc1ccc2nc3nc(NCc4ccc(CN5CCN(C)CC5)cc4)[nH]c(=O)c3cc2c1 | 10.5 µM |
|  |  |  |  |  | 15.9 µM |  | 2.34 µM |  |  |  | 7.23 µM |  | 1.52 µM |  |  |  | Cc1ccc2nc3nc(NCc4ccc(CN5CCCCC5)cc4)[nH]c(=O)c3cc2c1 | 11 µM |
|  | 1% | -2% | 1% | 9% | 3.43 µM | 10% | 7.12 µM | 10% | 10% | 10% | 19.7 µM |  | 8.9 µM |  | -2% | 11% | Cc1ccc(NC(=O)c2ccc(CN3CCN(C)CC3)cc2)cc1Nc1nccc(-c2cccnc2)n1 [IMATINIB] |  |
|  |  |  |  |  |  |  | 0.17 µM |  |  |  |  |  |  |  |  |  | Cc1ccc2nc3nc(NCCO)[nH]c(=O)c3cc2c1 |  |
|  |  |  |  |  | > 50 µM |  | 5.73 µM |  |  |  | 5.78 µM |  | 4.83 µM |  |  |  | COc1ccc2nc3nc(NC(C)c4ccccc4)[nH]c(=O)c3nc2c1 (stereo unspecified) | > 50 µM |
|  |  |  |  |  |  |  | 6.8 µM |  |  |  | 10.1 µM |  | 10.4 µM |  |  |  | CS(=O)(=O)CCNCc1ccc(-c2ccc3ncnc(Nc4ccc(OCc5cccc(F)c5)c(Cl)c4)c3c2)o1 [LAPATINIB] |  |
|  |  |  |  |  | > 50 µM |  | 1.49 µM |  |  |  | 1.53 µM |  | 2.01 µM |  |  |  | O=c1[nH]c(NCc2ccc(CN3CCOCC3)cc2)nc2nc3ccccc3nc12 | > 50 µM |
|  |  |  |  |  | 17.3 µM |  | 0.8 µM |  |  |  | 0.93 µM |  | 0.9 µM |  |  |  | COc1ccc(CCN2CCC(Nc3nc4nc5ccc(OC)cc5nc4c(=O)[nH]3)CC2)cc1 | 33.1 µM |
|  |  |  |  |  |  |  | 1.79 µM |  |  |  |  |  |  |  |  |  | CSc1nc2nc3ccc(C)cc3cc2c(=O)[nH]1 |  |
